This note sets out measurements from ChEMBL document CHEMBL4715714, “Design, synthesis and biological evaluation of thiosemicarbazones, hydrazinobenzothiazoles and arylhydrazones as anticancer agents with a potential to overcome multidrug resistance” (Eur J Med Chem, 2016).

Activity calls are given as the source filed them. The rule behind the calls is not given here.

Common to all, as to format: functional, cell-based
Experiment [1] deals with MES-SA. Briefly: Cytotoxicity against human MES-SA cells transfected with mCherry fluorescent protein assessed as inhibition of cell proliferation incubated for 72 hrs by fluorescent assay. An outline of the steps: (§1)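 MES-SA and MES-SA/Dx5 cells were made to stably express mCherry by lentiviral transduction. Cells were seeded at 5000 (96-well) or 2500 (384-well) per well, allowed to attach 24 h, then treated with compound dilutions for 72 h. Viability was read as fluorescence, excitation 585 nm, emission 610 nm.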

Experiment [2] concerns MES-SA/Dx5. Put plainly: Cytotoxicity against human MES-SA/DX5 cells transfected with mCherry fluorescent protein assessed as inhibition of cell proliferation incubated for 72 hrs by fluorescent assay. An outline of the steps:
as §1

The test system of experiment [3] is MES-SA. Put plainly: Cytotoxicity against human MES-SA cells assessed as inhibition of cell proliferation incubated for 72 hrs by MTT assay. An outline of the steps:
(§2)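 Cells were seeded (10000/well for A2780, 5000/well for MES-SA/Dx5 and KB-3-1/V1) and left to attach 12 h, then exposed to compound for 72 h. Medium was removed, and MTT (0.83 mg/mL) was added for 1 h at 37 °C. Cells were lysed in DMSO and absorbance read at 540 nm. Signal was corrected for unstained lysate background, normalized to untreated cells, and IC50 taken from a sigmoidal dose-response fit.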
In general terms: Tetrazolium dyes change colour on reduction, which living cells bring about.

The subject of experiment [4] is MES-SA/Dx5. Briefly: Cytotoxicity against human MES-SA/DX5 cells assessed as inhibition of cell proliferation incubated for 72 hrs by MTT assay. As to conditions: for IC50: MES-SA/Dx5, 72 h. In a few lines:
as §2

The subject of experiment [5] is KB 3-1. Briefly: Cytotoxicity against human KB-3-1 cells assessed as inhibition of cell proliferation incubated for 72 hrs by MTT assay. The conditions noted are these: KB 3-1, 72 h. An outline of the steps: as §2
Experiment [6] relates to KB-V1. Put plainly: Cytotoxicity against human KB-V1 cells assessed as inhibition of cell proliferation incubated for 72 hrs by MTT assay. As to conditions: KB-V1, 72 h. An outline of the steps: as §2
Experiment [7] concerns A2780. Put plainly: Cytotoxicity against human A2780 cells assessed as inhibition of cell proliferation incubated for 72 hrs by MTT assay. As to conditions: A2780, 72 h. An outline of the steps: as §2
A short description of experiment [8]: Cytotoxicity against human A2780adr cells assessed as inhibition of cell proliferation incubated for 72 hrs by MTT assay. The conditions noted are these: A2780 ADR. In a few lines:
as §2

Setting [9] is: Homo sapiens, MES-SA, 72 h, read-out: IC50.
The mark [10] stands for this setting: Homo sapiens, MES-SA, 72 h, read-out: pIC50 (converted).
Where [11] appears, read: Homo sapiens, MES-SA/Dx5, 72 h, read-out: IC50.
The mark [12] stands for this setting: Homo sapiens, MES-SA/Dx5, 72 h, read-out: pIC50 (converted).

With `FC(F)(F)c1ccccc1NC(=S)N/N=C/c1ccccn1`, the IC50 in experiment [1] (setting [9]) was 0.13 µM; in experiment [1] (setting [10]), 0.12 µM; in experiment [2] (setting [11]) it was 0.16 µM; in experiment [2] (setting [12]) it was 0.138 µM.
Turning to `O=[N+]([O-])c1ccc(NC(=S)N/N=C/c2ccccn2)cc1`, the IC50 in experiment [3] (read-out: IC50) was 2.7 µM; in experiment [3] (read-out: pIC50 (converted)) it was 2.57 µM; in experiment [4] (read-out: IC50) it was 1.83 µM; in experiment [4] (read-out: pIC50 (converted)) it was 1.78 µM; in experiment [1] (setting [9]) it was 2.74 µM; in experiment [1] (setting [10]), 2.69 µM. Further, the IC50 in experiment [2] (setting [11]) was 2.74 µM; in experiment [2] (setting [12]) it was 2.75 µM; in experiment [5] (read-out: IC50), 1.05 µM; in experiment [5] (read-out: pIC50 (converted)) it was 1.02 µM; in experiment [6] (read-out: IC50), 1.99 µM; in experiment [6] (read-out: pIC50 (converted)) it was 1.78 µM. In addition, the IC50 is 0.67 µM in experiment [7] (read-out: IC50), 0.617 µM in experiment [7] (read-out: pIC50 (converted)), 1.37 µM in experiment [8] (read-out: IC50) and 1.35 µM in experiment [8] (read-out: pIC50 (converted)).
As for `C/C(=N\NC(=S)Nc1ccccc1)c1ccccn1`, the pIC50 result in experiment [1] and in experiment [2] was “inactive” in each case.
Consider `FC(F)(F)c1cccc(NC(=S)N/N=C/c2ccccn2)c1`, for which the IC50 was 0.85 µM in experiment [1] (setting [9]), 0.832 µM in experiment [1] (setting [10]), 0.72 µM in experiment [2] (setting [11]) and 0.692 µM in experiment [2] (setting [12]).
On to `CCc1ccc(/C=N/NC(=S)Nc2ccc(OC)cc2)nc1`, for which the IC50 was 0.42 µM in experiment [3] (read-out: IC50); 0.417 µM in experiment [3] (read-out: pIC50 (converted)); 0.072 µM in experiment [4] (read-out: IC50); 0.0631 µM in experiment [4] (read-out: pIC50 (converted)); 0.096 µM in experiment [1] (setting [9]); 0.056 µM in experiment [2] (setting [11]).
As to `O=[N+]([O-])c1ccc(O)c(/C=N/Nc2nc3ccccc3s2)c1`, the IC50 in experiment [1] (setting [9]) is 4.07 µM; in experiment [1] (setting [10]), 3.8 µM; in experiment [2] (setting [11]), 1.99 µM; in experiment [2] (setting [12]), 1.86 µM.
In the case of `Oc1ccccc1/C=N/NC(=S)Nc1cccc(C(F)(F)F)c1`, the results for the IC50 in experiment [1] (setting [9]) and in experiment [2] (setting [11]) were 5.07 µM and 4.08 µM, respectively.
For the compound `C/C(=N\NC(=S)Nc1ccccc1C(F)(F)F)c1ccccn1`, the IC50 is 0.033 µM in experiment [1] (setting [9]), 0.0324 µM in experiment [1] (setting [10]), 0.161 µM in experiment [2] (setting [11]) and 0.141 µM in experiment [2] (setting [12]).
Regarding `COc1ccc(NC(=S)N/N=C(\C)c2ccccc2N)cc1`, the IC50 in experiment [3] (read-out: IC50) was 10.7 µM; in experiment [3] (read-out: pIC50 (converted)) it was 10.5 µM; in experiment [4] (read-out: IC50), 8.02 µM; in experiment [4] (read-out: pIC50 (converted)) it was 7.94 µM; in experiment [1] (setting [9]), 18.5 µM; in experiment [2] (setting [11]) it was 17.7 µM. In addition, the IC50 in experiment [5] (read-out: IC50) is 20.6 µM; in experiment [5] (read-out: pIC50 (converted)), 20.4 µM; in experiment [6] (read-out: IC50), 22.3 µM; in experiment [6] (read-out: pIC50 (converted)) it was 22.4 µM; in experiment [7] (read-out: IC50), 4.35 µM; in experiment [7] (read-out: pIC50 (converted)) it was 4.27 µM. The IC50 was 4.87 µM in experiment [8] (read-out: IC50) and 4.9 µM in experiment [8] (read-out: pIC50 (converted)).
Take `C/C(=N\NC(=S)Nc1ccc(C)cc1)c1ccccc1O`: the IC50 in experiment [1] (setting [9]) is 10.9 µM; in experiment [1] (setting [10]), 9.77 µM; in experiment [2] (setting [11]) it was 3.46 µM; in experiment [2] (setting [12]), 4.37 µM.
The like results for `C/C(=N\Nc1ccccn1)c1cc(C)c2ccccc2n1` were, in that order, 0.3 µM, 0.288 µM, 0.29 µM and 0.295 µM.
On the same counts, the results for `C(=N\Nc1ccccn1)/c1ccc2ccccc2n1` are 0.82 µM, 0.776 µM, 0.43 µM and 0.427 µM.
The like results for `C/C(=N\NC(=S)Nc1cccc(C)c1)c1ccccn1` were, in that order, 0.032 µM, 0.0316 µM, 0.063 µM and 0.0617 µM.
In the case of `C/C(=N\NC(=S)Nc1ccccc1C)c1ccccn1`, the IC50 in experiment [1] (setting [9]) was 0.03 µM; in experiment [1] (setting [10]), 0.0295 µM; in experiment [2] (setting [11]), 0.092 µM; in experiment [2] (setting [12]), 0.0871 µM.
On the same counts, the results for `C/C(=N\Nc1ccccn1)c1ccc2ccccc2n1` are 0.48 µM, 0.479 µM, 0.38 µM and 0.347 µM.
As for `O=[N+]([O-])c1ccc(O)c(/C=N/NC(=S)Nc2cccc(C(F)(F)F)c2)c1`, the IC50 in experiment [1] (setting [9]) was 16.4 µM; in experiment [2] (setting [11]), 11.9 µM.
With `COc1ccccc1/C=N/Nc1nc2ccccc2s1`, the pIC50 result in experiment [1] and in experiment [2] was “inactive” throughout. The IC50 result in experiment [1] (mes-sa) and in experiment [2] (mes-sa/dx5) was “Not Active” each time.
As to `S=C(N/N=C/c1ccccn1)Nc1ccccc1`, the IC50 was 0.72 µM in experiment [1] (setting [9]), 0.692 µM in experiment [1] (setting [10]), 0.58 µM in experiment [2] (setting [11]) and 0.562 µM in experiment [2] (setting [12]).
On the same counts, the results for `COc1ccc(O)c(/C=N/Nc2nc3ccccc3s2)c1` are 14.9 µM, 13.2 µM, 11.6 µM and 9.33 µM.
Take `CCc1ccc(/C=N/NC(=S)Nc2ccc([N+](=O)[O-])cc2)nc1`: the IC50 in experiment [3] (read-out: IC50) was 10.9 µM; in experiment [3] (read-out: pIC50 (converted)), 10.7 µM; in experiment [4] (read-out: IC50), 8.02 µM; in experiment [4] (read-out: pIC50 (converted)) it was 8.13 µM; in experiment [1] (setting [9]) it was 10.5 µM; in experiment [2] (setting [11]), 11.1 µM. In addition, the IC50 is 8.03 µM in experiment [5] (read-out: IC50), 7.94 µM in experiment [5] (read-out: pIC50 (converted)), 8.93 µM in experiment [6] (read-out: IC50) and 8.91 µM in experiment [6] (read-out: pIC50 (converted)).
Regarding `C/C(=N\NC(=S)Nc1cccc(C(F)(F)F)c1)c1ccccn1`, the IC50 in experiment [1] (setting [9]) is 9.59 µM; in experiment [1] (setting [10]), 9.55 µM; in experiment [2] (setting [11]), 11.7 µM; in experiment [2] (setting [12]), 11.7 µM.
Turning to `COc1cc(N/N=C/c2ccccn2)ncn1`, the IC50 in experiment [3] (read-out: IC50) was 2.82 µM; in experiment [4] (read-out: IC50) it was 2.49 µM; in experiment [1] (setting [9]) it was 2.45 µM; in experiment [1] (setting [10]) it was 2.34 µM; in experiment [2] (setting [11]), 2.71 µM; in experiment [2] (setting [12]), 2.57 µM. Also, the IC50 in experiment [5] (read-out: IC50) was 1.95 µM; in experiment [5] (read-out: pIC50 (converted)), 1.91 µM; in experiment [6] (read-out: IC50), 2.83 µM; in experiment [6] (read-out: pIC50 (converted)) it was 2.82 µM; in experiment [7] (read-out: IC50), 1.73 µM; in experiment [7] (read-out: pIC50 (converted)) it was 1.74 µM. The IC50 in experiment [8] (read-out: IC50) and in experiment [8] (read-out: pIC50 (converted)) was 1.95 µM in each case.
As to `O=[N+]([O-])c1ccc(O)c(/C=N/NC(=S)Nc2ccccc2C(F)(F)F)c1`, the IC50 in experiment [1] (setting [9]) was 21.1 µM; in experiment [2] (setting [11]) it was 13.9 µM.
With `O=C1Nc2ccccc2/C1=N/Nc1nc2ccccc2s1`, the pIC50 entry in experiment [3] and in experiment [4] was “inactive” in each case. Further, the IC50 entry in experiment [1] (mes-sa) was “Not Active”.
For `COc1ccc(NC(=S)N/N=C/c2ccccc2O)cc1`, the IC50 is 3.91 µM in experiment [3] (read-out: IC50); 3.8 µM in experiment [3] (read-out: pIC50 (converted)); 3.5 µM in experiment [4] (read-out: IC50); 3.47 µM in experiment [4] (read-out: pIC50 (converted)); 2.67 µM in experiment [1] (setting [9]); 1.85 µM in experiment [2] (setting [11]). The IC50 is 5.02 µM in experiment [5] (read-out: IC50); 5.01 µM in experiment [5] (read-out: pIC50 (converted)); 4.87 µM in experiment [6] (read-out: IC50); 5.01 µM in experiment [6] (read-out: pIC50 (converted)); 5.47 µM in experiment [7] (read-out: IC50); 5.37 µM in experiment [7] (read-out: pIC50 (converted)). Further, the IC50 in experiment [8] (read-out: IC50) is 6.95 µM; in experiment [8] (read-out: pIC50 (converted)), 6.92 µM.
With `COc1ccc(NC(=S)N/N=C/c2cccc(C)n2)cc1`, the IC50 in experiment [1] (setting [9]) is 4.72 µM; in experiment [1] (setting [10]), 4.68 µM; in experiment [2] (setting [11]), 4.22 µM; in experiment [2] (setting [12]), 4.17 µM.
The like results for `Cc1cc(/C=N/Nc2ccccn2)nc2ccccc12` were, in that order, 0.56 µM, 0.537 µM, 0.4 µM and 0.398 µM.
The like results for `C/C(=N\Nc1ccccn1)c1ccccn1` were, in that order, 0.102 µM, 0.0776 µM, 0.059 µM and 0.0589 µM.
